Most compounds without a hit are left out; they make up all but 2% or so of the library.
CASP6 VEID inh = blocks human caspase-6 cleavage activity; purified caspase-6, Z-VEID-R110 cleavage fluorescence; inhibition, % at 12.5 µM; 350,000 compounds, 0.53% hits;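 active = mean inhibition across replicates at least about 35%, with every replicate also reaching that limit, limit read from the data; inconclusive = only one of the two criteria met; inactive = neither criterion met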;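 note: 0% = median of neutral control wells and 100% = no fluorescence left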
Target sequence (P55212 24-179 limits assumed): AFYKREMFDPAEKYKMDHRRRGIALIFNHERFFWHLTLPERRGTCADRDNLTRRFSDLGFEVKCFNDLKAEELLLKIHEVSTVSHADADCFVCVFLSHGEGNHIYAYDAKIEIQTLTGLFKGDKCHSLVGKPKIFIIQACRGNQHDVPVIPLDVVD
Target sequence (P55212 194-293 limits assumed): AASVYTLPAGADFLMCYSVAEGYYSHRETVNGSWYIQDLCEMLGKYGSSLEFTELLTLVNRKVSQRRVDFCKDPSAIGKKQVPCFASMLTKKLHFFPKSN
XiGFP reactiv = reactivates the inactive X chromosome in mouse fibroblasts. XiGFP mouse fibroblasts, % GFP-positive cells imaging, 3 d; cells co-treated with 5-aza-dC sensitizer; scaled so ellipticine positive control = 100%. 360,000 compounds, 0.055% hits. activation, % at 7.58 µM;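 active = mean normalized replicate activation at least 10% and every replicate at or above 10%; inconclusive = only one of the two criteria met; inactive = mean below 10% and not all replicates reach 10%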;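 note: 0% = median of on-plate neutral control wells and 100% = ellipticine 6 µM median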
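material = 68-5-11 XiGFP fibroblast line | medium = DMEM plus 5-aza-dC sensitizer | schedule = 3 days compound exposure | benchmarks = positive control ellipticine, 6 µM final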
CaV13 FRET inh = Primary screen for inhibitors of IQ motif and Ca2+-dependent inactivation inhibitor domain binding in CACNA1D, Förster resonance energy transfer in living cells, … | HEK cells, CFP/YFP FRET ICDI-IQ, plate reader, 10 min; percent FRET-ratio fall versus neutral wells | inhibition, % at 12.3 µM | 340,000 compounds, 0.098% hits | AID 743397;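 active = mean replicate inhibition of at least 30% and at least 1% of replicates passing that level; inconclusive = only one of the two criteria is met; inactive = neither criterion is met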;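 note: 0% = median of the neutral control wells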
DENV2 CPE = DENV2-induced cell death inhibition; CPE inhibition, % at 9.99 µM; AID 651640; 350,000 compounds, 1.7% hits; DENV2-infected cells, cytopathic effect rescue, plate reader; in the data active = CPE inhibition above about 20%, passing the limit was not always enough; inconclusive = no clear call, values can overlap the other calls; tested in BHK-21 cells;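 note: 0% = median of neutral control wells and 100% = median of positive control wells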
FN deposit inh = fibronectin deposition inhibition; AH1F fibroblasts, Alexa488-fibronectin deposition fluorescence, overnight; inhibition, % at 12.6 µM; 350,000 compounds, 0.086% hits; AID 743247;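 active = mean inhibition across replicates of 30% or more, regardless of how many single replicates reach that level; inconclusive = mean under 30% yet at least half of replicates reach 30%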;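 note: positive control wells lacked labelled fibronectin entirely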
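Schedule: 1 h cell adhesion before compound, then overnight fibronectin incubation; test system: AH1F fibroblast monolayer depositing Alexa488-labelled fibronectin into matrix; quantity: 10000 AH1F cells per well; probe or stimulus: fluorescent fibronectin at 24 nM final; signal: fluorescence, ex 485 nm, em 525 nm; evaluation: percent inhibition as loss of matrix-bound fibronectin fluorescence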
Numbers without * were called inactive; u = inconclusive; x = not tested or not shown; + = active, no number.

SMILES	CASP6 VEID inh	XiGFP reactiv	CaV13 FRET inh	DENV2 CPE	FN deposit inh
COC(=O)N/N=C1/C/C(=N\NC(=O)OC)c2ccccc21	91*	0	9	9	15
CCCN1C[C@@H](C)[C@@H](OC)CN(C)C(=O)c2ccc(NC(=O)C3CCOCC3)cc2OC[C@@H]1C	-1	0	x	3	6
COc1ccc2c3c(n(C)c2c1)[C@@H](CO)NCC31CCN(C(=O)CC2CC2)CC1	x	0	x	x	x
Oc1cccc(/C=N/N2CCCCC2)c1O	2	0	-18	0	-3
C[C@@H]1CN([C@@H](C)CO)S(=O)(=O)c2ccc(C#CC3CCCC3)cc2O[C@@H]1CN(C)C	1	0	x	18	-9
COc1ccc(OC)c(/C=C2\NC(=O)NC2=O)c1	1	0	-17	3	11
CC(C)CC#Cc1ccc2c(c1)O[C@@H](CN(C)C(=O)c1cccc(F)c1)[C@H](C)CN([C@@H](C)CO)S2(=O)=O	2	0	x	-1	4
CC(C)c1onc(C(=O)N2CCOCC2)c1[N+](=O)[O-]	1	0	7	-9	-3
COc1ccc2c(c1)C(=O)[C@H](O)[C@@H](c1ccc(OC)c(Br)c1)O2	0	0	-11	13	17
O=C1CCc2cc(S(=O)(=O)NCCc3ccc(Cl)cc3)cc3c2N1CC3	-3	0	-6	97*	1
N#C[C@@H]1[C@H](c2ccccc2C2=CCCC2)[C@H](CO)N1C(=O)C1CC1	1	0	x	22*	-8
COc1ccc(CN(C)C[C@H]2Oc3ccc(NC(=O)Nc4ccccc4)cc3CC(=O)N([C@@H](C)CO)C[C@@H]2C)cc1	2	0	x	2	x
CCn1c(Cl)c(C=O)s/c1=N\S(=O)(=O)c1ccccc1	-4	35*	-3	-17	50*
COCC(=O)Nc1ccc2c(c1)OC[C@@H](C)N(CC1CCCCC1)C[C@@H](C)[C@H](OC)CN(C)C2=O	x	1	x	x	-1
CC1(C(=O)Nc2cccc(C(F)(F)F)c2)Cc2c(-c3cccc(C(N)=O)c3)ccnc2O1 (stereo not drawn)	12	0	-4	-2	16
C[C@@H]1CN([C@H](C)CO)C(=O)c2cc(-c3ccccc3F)cnc2O[C@@H]1CN(C)C(=O)C1CC1	-2	0	x	u	x
CN(C)CC(=O)N1CC2(C1)[C@H](c1ccccc1)[C@@H](CO)N2C(=O)C1CCCC1	-1	0	x	-1	12
COc1ccc(NC(=O)N(C)C[C@H]2OCCCC[C@@H](C)Oc3ccc(NC(=O)CCC(F)(F)F)cc3C(=O)N([C@@H](C)CO)C[C@H]2C)cc1	-5	1	x	21*	x
CC(=O)N(C)C[C@H]1Oc2ccccc2CC(=O)N(C)C[C@@H]1C	x	0	x	x	-13
C[C@@H]1CCCCO[C@@H](CN(C)Cc2ccc(C(=O)O)cc2)[C@@H](C)CN([C@@H](C)CO)C(=O)c2cc(NS(C)(=O)=O)ccc2O1	0	0	x	48*	x
CC1=C([C@H](O)CCc2ccccc2)[C@H](CO)n2c(=O)n(-c3ccccc3)c(=O)n2C1	4	x	x	36*	x
C[C@H](c1ccccc1)N1C[C@@H](COCc2ccccc2)Oc2cccc(Oc3ccc(C(C)(C)C)cc3)c2S1(=O)=O	2	0	-8	85*	-8
CC(=O)N(C)C[C@@H]1Oc2c(NS(C)(=O)=O)cccc2C(=O)N(C)C[C@H]1C	x	0	x	x	-5
Cn1c2ccccc2c(=O)c2ccc(F)cc21	-3	0	186*	-17	-5
COc1cccc(S(=O)(=O)N[C@@H]2CC[C@H](CC(=O)NCc3ccc(Cl)cc3)O[C@@H]2CO)c1	-1	0	x	1	3
SMILES	CASP6 VEID inh	XiGFP reactiv	CaV13 FRET inh	DENV2 CPE	FN deposit inh
O=C(c1cccc(-c2cccc3nccn23)c1)N1CCOCC1	1	0	-9	33*	4
COc1ccc(NC(=O)Nc2ccc3c(c2)C(=O)N([C@@H](C)CO)C[C@@H](C)[C@H](CN(C)C(=O)C2CCCCC2)OCCCC[C@@H](C)O3)cc1	-2	0	x	22*	x
C[C@H]1CN([C@@H](C)CO)S(=O)(=O)c2ccc(-c3ccccc3)cc2O[C@H]1CN(C)Cc1ccccn1	-2	0	x	5	-15
CC(C)CC#Cc1ccc([C@@H]2[C@H](CO)N3C(=O)CN(C(=O)NC(C)C)C[C@@H]23)cc1	x	0	x	x	x
O=C(C1CCCCC1)N1CC2(C1)[C@@H](c1ccccc1)[C@@H](CO)N2Cc1ccccc1F	0	0	x	32*	x
CCN(C)C1CN(Cc2cn(Cc3ccc(C)cc3)nn2)S(=O)(=O)C1 (stereo not drawn)	-2	0	-11	-7	0
CC(C)CN1CCC(CN2CCNC(=O)C2=O)CC1	36*	0	-2	-5	-4
C[C@@H]1CN([C@@H](C)CO)C(=O)c2cc(NC(=O)C3CC3)ccc2O[C@@H]1CN(C)S(C)(=O)=O	x	0	x	x	x
O=C(C1CCOCC1)N1CC(=O)N2[C@H](C1)[C@@H](c1ccc(C#CC3CCCC3)cc1)[C@@H]2CO	3	0	x	7	-6
Cc1cccc(OCC(=O)Nc2ccc(N3CCN(C(=O)c4ccccc4)CC3)cc2)c1C	-1	0	-6	43*	-1
Cc1ccccc1C(=O)NC1CCN(Cc2ccccc2)CC1	-11	1	6	4	-20
O=Cc1cscc1[B-](F)(F)F	66*	0	-5	5	8
C[C@@H]1CN([C@H](C)CO)C(=O)Cc2cc(NC(=O)Nc3ccc(F)cc3)ccc2O[C@H]1CN(C)S(=O)(=O)c1ccc(Cl)cc1	-2	0	x	21*	x
C[C@@H]1CCCCO[C@H](CN(C)S(C)(=O)=O)[C@@H](C)CN([C@@H](C)CO)C(=O)c2cc(NS(=O)(=O)c3cn(C)cn3)ccc2O1	1	0	x	0	x
Cc1cc(C(=O)Nc2cccc3c2O[C@H](CN(C)C(=O)Nc2ccc(C(F)(F)F)cc2)[C@@H](C)CN([C@H](C)CO)C3=O)n(C)n1	4	1	x	38*	x
CCOC(=O)c1nn(-c2ccc(C)c(C)c2)c(=O)c2c(N)scc12	x	x	x	x	-1
CO[C@H]1CN(C)C(=O)c2ccc(NC(C)=O)cc2OC[C@H](C)NC[C@@H]1C	1	0	x	10	-1
OC[C@@H]1[C@@H](c2ccccc2)C2(CN(CC3CC3)C2)N1Cc1ccc(F)cc1	0	1	x	23*	2
COc1ccc(/C=C/c2ccc3cccc(O)c3n2)c(OC)c1OC	-3	u	-4	5	35*
C[C@H]1CN([C@@H](C)CO)C(=O)c2cc(NC(=O)CCCCCC(=O)Nc3ccccc3N)ccc2O[C@@H]1CN(C)Cc1ccc2c(c1)OCO2	-5	0	x	-5	x

Screens (PubChem BioAssay)
